# Assay outcomes: PubChem, several laboratories
# AHR activator: activates the human aryl hydrocarbon receptor; P35869; AHR-responsive luciferase reporter cells, luminescence; activation, % at 5 µM; 2.5% of 320,000 active; AID 2796; in the data active = activation above about 47%;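 also: 0% = vehicle wells and 100% = reference agonist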
# HDAC3 inh: human HDAC3 inhibition | inhibition, % at 8.3 µM | recombinant HDAC3, fluorogenic peptide/trypsin coupled, fluorescence | 0.15% of 320,000 active; in the data active = inhibition above about 26%, passing the limit was not always enough
# GAA850 FXN act: activators of GAA850 frataxin (FXN) promoter. HEK293 lucGAA850 FXN promoter luciferase reporter, 24 h; percent of 10 µM SAHA response. activation, % at 6 µM. 0.56% of 360,000 active. AID 540364;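 active = activation above the average of all compounds screened plus 3 SD, cutoff fixed separately per campaign, cut at about 7.5% in these data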;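 also: 0% = DMSO wells and 100% = 10 µM SAHA wells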
# SENP1 FRET inh: SENP1 (human) catalytic domain inhibition | Q9P0U3 | recombinant SENP1 catalytic domain, CyPet-SUMO1-YPet FRET cleavage | inhibition, % at 10 µM | 0.21% of 360,000 active;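 active = inhibition at least 30% at 10 µM, raw YFP signal under a set limit, fluorescence ratio 0.5 to 1.5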;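 also: 0% = enzyme with DMSO and 100% = no enzyme wells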
# Target sequence (Q9P0U3 419-644 limits assumed): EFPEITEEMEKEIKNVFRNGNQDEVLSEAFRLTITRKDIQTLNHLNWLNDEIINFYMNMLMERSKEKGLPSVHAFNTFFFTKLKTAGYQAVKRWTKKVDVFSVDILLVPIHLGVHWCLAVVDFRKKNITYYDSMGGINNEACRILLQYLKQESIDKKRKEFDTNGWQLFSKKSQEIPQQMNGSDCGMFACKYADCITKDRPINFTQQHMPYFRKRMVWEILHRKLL
#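 system = hSENP1 catalytic domain, recombinant | reagent = SFCypet-SUMO1-SFYpet substrate at 25 nM | doses = one dose per compound, 10 µM, 0.5% DMSO | incubation = enzyme reaction for 50 min at room temperature, dark | measured by = FRET, CFP and YFP emission | controls = no-enzyme low, enzyme-DMSO high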
# CTSL1 counter-1: counter-screen for PFM18AAP inhibitors: inhibitors of F. hepatica cathepsin L1. recombinant F. hepatica cathepsin L1, Z-Leu-Arg-MCA fluorescence. inhibition, % at 5.96 µM. 0.49% of 300,000 active;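 active = inhibition above the mean of all tested compounds plus 3 SD, set per screening campaign, cut at about 17% in these data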;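 also: 0% = plate median of test compound wells and 100% = 1 µM Z-Phe-Ala-diazomethylketone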
# PfM18AAP inh-1: PfM18AAP enzyme inhibition | recombinant PfM18AAP, H-Glu-NHMec fluorogenic cleavage | inhibition, % at 7.35 µM | 1.2% of 290,000 active;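 active = inhibition above the campaign mean inhibition over all tested compounds plus 3 SD, cut at about 28% in these data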;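 also: 0% = plate median of test compound wells and 100% = 2 mM ZnCl2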
# PfM18AAP inh-2: PfM18AAP inhibition, confirmation; recombinant PfM18AAP, H-Glu-NHMec fluorogenic cleavage; shares compounds with PfM18AAP inh-1; inhibition, % at 7.35 µM; AID 2170; 28% of 2,400 active;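 active = mean inhibition over replicate wells above the hit cutoff set for the earlier primary screen, cut at about 29% in these data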;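 also: 0% = median of test compound wells and 100% = 2 mM ZnCl2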
# CTSL1 counter-2: counter-screen for PFM18AAP inhibitors: confirmation of human cathepsin L inhibitors. shares compounds with PfM18AAP inh-1. purified cathepsin L1, Z-Leu-Arg-MCA fluorescence. inhibition, % at 5.96 µM. 2,400 tested, under 10 active;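 active = average inhibition across replicates above the hit cutoff set in the earlier primary screen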;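 also: 0% = median of test compound wells and 100% = Z-Phe-Ala-diazomethylketone 1 µM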
# Target sequence (P07711 whole entry, looked up): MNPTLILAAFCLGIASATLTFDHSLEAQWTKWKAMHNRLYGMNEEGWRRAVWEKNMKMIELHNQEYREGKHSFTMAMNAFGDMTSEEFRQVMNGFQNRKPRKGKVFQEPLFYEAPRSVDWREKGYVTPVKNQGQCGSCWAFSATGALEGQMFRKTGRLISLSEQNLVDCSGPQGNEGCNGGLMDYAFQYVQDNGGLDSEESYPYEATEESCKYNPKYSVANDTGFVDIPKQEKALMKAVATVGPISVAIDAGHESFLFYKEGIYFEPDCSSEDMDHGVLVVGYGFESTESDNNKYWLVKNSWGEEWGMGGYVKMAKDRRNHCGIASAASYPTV
# AHR act cf: human AHR activation, confirmation | human cells, AHR-responsive luciferase reporter, luminescence | 87% of 2,300 active | shares compounds with AHR activator | activation, % at 9 µM; in the data active = activation above about 49%;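 also: HepG2 hepatoma cells carrying a DRE-driven firefly luciferase reporter; 0% = vehicle wells and 100% = reference agonist wells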
# PXR act counter: activates human PXR in AHR activator counter-screen; shares compounds with AHR activator; cell-based PXR reporter, luciferase luminescence; activation, % at 11.6 µM; 88% of 2,300 active; AID 434939; in the data active = activation above about 11%;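 also: human hepatoma DPX-2 cells expressing full-length human PXR; 0% = DMSO and 100% = reference agonist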
# Numbers without * were called inactive; u = inconclusive; x = not tested or not shown. The list is not random: actives were taken first. Their share in the collection is about 4.2%.
SMILES,AHR activator,HDAC3 inh,GAA850 FXN act,SENP1 FRET inh,CTSL1 counter-1,PfM18AAP inh-1,PfM18AAP inh-2,CTSL1 counter-2,others
Cc1ccc(C(=O)NCCCNC(=O)c2ccccc2C)cn1,-0.6,4.6,0.4,2.2,3.5,3.5,x,x,
C/C(=N\Nc1nc(N)cc(Cl)n1)c1cccc([N+](=O)[O-])c1,18.2,4.0,0.4,1.4,0.9,34.1*,-45.2,3.1,
CCOC(=O)C1(N(CC)CC)Sc2cc(C)ccc2NC1=O (centres undefined),2.9,14.3,-3.8,-0.3,4.7,-3.0,x,x,
O=C(c1ccc(-c2ccccc2Cl)o1)N1CCC1,x,x,2.6,1.5,x,x,x,x,
CCOC(=O)CSc1nc2sc3c(c2c(=O)n1-c1ccccc1)CCN(C(C)C)C3,-0.6,0.0,2.9,-25.2,6.7,-3.1,x,x,
O=[N+]([O-])c1cc(-c2nc(-c3ccncc3)no2)cc([N+](=O)[O-])c1,89.6*,0.7,-1.2,1.3,0.6,-15.6,x,x,AHR act cf=72.2*
CC(C)=CCc1c(O)ccc2c1OC(c1ccc(O)c(O)c1)CC2=O (centres undefined),4.8,4.7,3.4,-7.7,-3.5,61.9*,54.7*,0.1,
CCOC(=O)C(=O)/C(C#N)=C/Nc1ccccc1,3.7,-9.6,2.0,10.8,-4.4,-5.5,x,x,
S=c1[nH]c(-c2ccccc2)cn1/N=C/c1ccncc1,88.5*,1.7,1.9,2.9,-0.2,51.3*,42.7*,-7.5,AHR act cf=134.6*;PXR act counter=7.7
COc1cc2nc(CSc3ncn[nH]3)[nH]c(=O)c2cc1OC,2.8,1.2,-0.8,-1.9,0.5,62.7*,65.9*,-4.3,
C(=N\Nc1ncnc2sc3c(c12)CCC3)/c1ccncc1,81.4*,-1.8,4.5,-2.4,2.1,48.4*,-27.4,6.5,AHR act cf=124.4*;PXR act counter=28.6*
Cc1ccccc1/C=N/N=C1/NC(=O)CCS1,-7.5,11.6,0.3,3.0,0.4,65.0*,-35.6,-0.8,
Cn1c(SCC(=O)NCc2ccc(F)cc2)ncc(C(=O)Nc2ccccc2)c1=O,12.0,1.4,1.9,2.2,-3.5,x,x,x,
O=C(C1CC1)N1CCN(c2ccc(O)cc2)CC1,1.2,2.6,1.9,3.7,-1.1,43.1*,-31.6,-2.4,
O=C(O/N=C(/c1ccccc1)c1ccncc1)c1cccc(F)c1,1.1,16.8,1.1,5.3,-16.8,5.3,x,x,
CC1CCc2c(sc(NC(=O)C3=COCCO3)c2C(N)=O)C1 (centres undefined),35.8,0.5,2.8,-25.1,x,x,x,x,
CN1/C(=C/C(=O)c2cccs2)Sc2ccccc21,86.3*,0.7,2.1,-28.6,0.0,49.4*,-15.9,0.7,AHR act cf=115.2*;PXR act counter=22.9*
COc1cccc(OC)c1OC(=O)/C=C/c1ccc(C)o1,0.2,-4.8,2.9,1.1,4.0,1.7,x,x,
CN(C)c1cccc(C(=O)n2cc(C(=O)c3cc(F)ccc3O)cn2)c1,86.1*,4.2,1.8,-4.0,2.3,53.0*,-5.2,4.3,AHR act cf=30.4;PXR act counter=20.0*
Cc1ncc(CO)c(/C=N/Nc2ccc(C(F)(F)F)cn2)c1O,80.5*,12.3,-5.6,-20.8,8.3,47.7*,-26.5,0.8,AHR act cf=2.5;PXR act counter=14.7*
Cc1ccc2sc(NNC(=O)C3COc4ccccc4O3)nc2c1C (centres undefined),137.3*,-2.3,0.4,0.6,-2.9,40.6*,2.6,2.8,AHR act cf=65.5*;PXR act counter=48.4*
COc1ccc(N(CC(=O)Nc2ccc3c(c2)OCCO3)S(=O)(=O)c2c(C)nn(C)c2C)cc1,2.2,-5.3,-0.7,1.4,-2.7,-2.3,x,x,
O=C(Nn1c(O)c(C=C2N=c3ccccc3=N2)sc1=S)c1ccccc1,19.2,8.0,2.5,-13.0,4.7,55.9*,-3.9,-1.7,
Cc1[nH]nc2c1C(c1cc(Br)cs1)C(C#N)=C(N)O2 (centres undefined),1.0,4.5,2.9,-0.4,0.6,71.7*,62.2*,-0.4,
CN(C)c1ccc(/C=C/C(=O)c2cccc(Br)c2)cc1,-4.1,-2.9,1.0,-23.1,1.0,8.2,x,x,
SMILES,AHR activator,HDAC3 inh,GAA850 FXN act,SENP1 FRET inh,CTSL1 counter-1,PfM18AAP inh-1,PfM18AAP inh-2,CTSL1 counter-2,others
O=c1cc(NCCO)c2ccccc2o1,-2.4,-0.3,0.8,-1.1,1.3,-6.8,x,x,
COc1cc(/C=N/Nc2ccccn2)ccc1O,27.1,-0.3,2.4,-0.9,2.3,-16.4,x,x,
COc1ccc(CN2C(=O)CCC2(C)c2nnnn2-c2ccc3c(c2)OCCO3)cc1OC (centres undefined),x,x,x,0.9,x,x,x,x,
Oc1ccc(N2CCN(c3ncnc4sc(-c5ccccc5)cc34)CC2)cc1,x,x,1.0,-1.0,x,43.5*,9.9,0.1,
N#Cc1ccccc1S(=O)(=O)N1CCN(CC(=O)Nc2ccccc2C(=O)NC2CC2)CC1,1.4,4.4,3.2,-2.7,x,x,x,x,
Cc1cc(=O)[nH]c(SCC(=O)NNC(=O)Cc2ccccc2)n1,2.5,2.2,1.1,3.9,-2.1,35.5*,2.2,-4.8,
COc1ccc(Cc2nnc(NC(C)=O)s2)cc1,1.2,0.0,-1.9,2.8,-5.8,-0.8,x,x,
COc1ccc(C(=O)Oc2cc(N)n(S(=O)(=O)c3ccc(C)cc3)n2)cc1,0.8,u,1.0,3.4,1.7,-22.9,x,x,
CC(O)(c1ccc(F)c(F)c1)c1nc(-c2cc(F)cc(F)c2)cs1 (centres undefined),x,x,-0.2,0.5,x,x,x,x,
CCOc1ccc(-n2c(=S)sc3c(=O)n(-c4ccc(F)cc4)c(SCC(=O)O)nc32)cc1,1.3,7.7,-1.1,1.3,3.2,10.7,x,x,
COc1ccc(C(c2c(C)[nH][nH]c2=O)c2c(C)[nH][nH]c2=O)cc1Br,19.9,5.8,0.8,1.5,3.8,36.1*,15.1,2.5,
CC(=O)C1=C(c2ccccc2)NC(=O)NC1c1ccc(O)c(O)c1 (centres undefined),-1.0,12.8,3.0,0.6,-2.8,76.8*,71.1*,-5.9,
CC1(Oc2ccccc2)CCN(Cc2csc3ccccc23)C1 (centres undefined),x,x,-0.9,2.8,x,x,x,x,
Cc1cc(N/N=C/c2ccccc2O)nc(-c2ccccc2O)n1,118.6*,5.9,0.2,0.5,-4.2,41.9*,39.6*,8.6,AHR act cf=40.2;PXR act counter=9.0
CCOc1ccc(S(=O)(=O)/N=C(/Nc2ccc(OC)cc2)c2ccccc2)cc1,0.3,u,1.9,0.0,-1.9,-0.6,x,x,
Oc1c(C(c2ccc(F)cc2)N2CCc3ccccc3C2)sc2ncnn12 (centres undefined),96.3*,11.0,-1.3,1.8,-1.4,53.3*,25.3,-4.7,AHR act cf=77.7*;PXR act counter=33.5*
Cc1cc2oc(=O)sc2cc1NS(=O)(=O)c1cccc2cccnc12,-1.0,-1.2,0.5,2.7,4.0,25.9,x,x,
